Among all 2,500 compounds or so, about 1,200 (48%) were called active.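 The calls were made as follows: active = mean activation above the low control average plus 3 SD, as set in the primary screen (cut at about 12% in these data); inactive = the rest.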 The set was probably picked from earlier hits. The list shows a part of the results.

For the assay, the target named is Troponin I, cardiac muscle (Homo sapiens) + Troponin T, cardiac muscle (Homo sapiens) + Troponin C, slow skeletal and cardiac muscles (Homo sapiens) (UniProt P19429+P45379+P63316). Briefly: cardiac RTF calcium sensitivity activators, confirmation, biochemical, IANBD-TnC fluorescence, triplicate (AID 504383).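 Also: 0% = DMSO at 0.472 mM calcium and 100% = DMSO at 2.9 mM calcium.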 Conditions: IANBD-labeled cardiac RTF, Ca2+ sensitivity fluorescence, at 7.2 µM, stronger effect = higher value, tested at EC20 calcium, 0.472 mM. An outline of the steps: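 material = labelled regulated thin filaments | probe or stimulus = Ca2+ 0.472 mM, EC20 level | dosing = single nominal compound dose of 7.2 µM | schedule = 15 min at 25 °C | signal = fluorescence intensity of labelled filaments | evaluation = fluorescence gain scaled between EC20 and EC100 calcium controls | benchmarks = low control EC20 calcium, high control EC100 calcium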
Turning to `O=c1[nH]c(=S)n(-c2ccccc2Cl)c(O)c1C=NCCN1CCNCC1`, the activation is 1670% (active).
Under `CCN(CC)CCCOC(=O)C(OC(C)C)(c1ccccc1)c1ccccc1` stands 57.9% (active).
The value for `CN1C(=O)C(=Cc2sc(=O)n(-c3ccccc3)c2N2CCCCC2)C(=O)N(C)C1=O` was 3.11% (inactive); that for `Cn1cc(C=C(C#N)C#N)c2ccccc21` was 69.5% (active).
Regarding `CN1C(=O)C(=Cc2ccc(N3CCCCCC3)o2)C(=O)N(C)C1=S`, the activation was 94.7% (active).
Under `COC(=O)C1=C(c2ccc(F)cc2OCc2ccccc2)C[C@@H]2CC[C@H]1N2C(=O)NCc1ccc(OC)c(OC)c1` stands 154% (active); under `COC(=O)C1=C(c2cccc(OC)c2OC)C[C@@H]2CC[C@H]1N2C(=O)NCc1ccco1`, 13.3% (active); under `COc1cc(/C=C2/C(=O)NC(=O)N(c3ccc(C)cc3)C2=O)cc(OC)c1OC`, 6.29% (inactive).
On to `CN1C(=O)C(=Cc2ccc(N3CCOCC3)o2)C(=O)N(C)C1=O`, for which the activation is 50.2% (active).
Under `CCN(CC)c1ccc(/C=C/[N+](=O)[O-])cc1` stands 19.8% (active).
The value for `Cc1cccc(N2C(=O)NC(=O)/C(=C\c3ccc4c(c3)CCCN4Cc3ccccc3)C2=O)c1` was 4.9% (inactive); that for `CCOCCCNC(=O)C1c2cc(OC)c(OC)cc2C(=O)N2CCCCC12` (centres undefined) was 2.74% (inactive); that for `CN1C(=O)C(=Cc2ccc(N3CCOCC3)o2)C(=O)N(C)C1=S` was 10.3% (inactive).
Under `Cc1ccccc1N1C(=O)NC(=O)/C(=C/c2ccc(N3CCOCC3)o2)C1=O` stands 42.7% (active); under `COC(=O)C1=C(c2cccc(OC)c2OC)C[C@@H]2CC[C@H]1N2C(=O)NCCCOC(C)C`, 5.72% (inactive); under `CCN(CC)c1ccc(/C=C2\C(=O)NC(=S)N(c3ccc(OC)cc3OC)C2=O)o1`, 8.36% (inactive).
As for `Cc1cccc(N2C(=O)/C(=C/c3ccc(N4CCN(C)CC4)o3)C(=O)NC2=S)c1C`, the activation was 16.4% (active).
On to `CN1CCN(c2ccc(/C=C3\C(=O)NC(=S)N(c4cccc(Br)c4)C3=O)o2)CC1`, for which the activation is 4.38% (inactive).
With `COc1ccccc1N1C(=O)NC(=O)/C(=C/c2ccc3c4c(cccc24)CC3)C1=O`, the activation is 2.54% (inactive).
For the molecule `CCc1ccccc1N1C(=O)/C(=C/c2ccc(N3CCN(C)CC3)o2)C(=O)NC1=S`, the activation was 1030% (active).
As to `C=CCN1C(=O)/C(=C/c2ccc(N3CCOCC3)o2)C(=O)NC1=S`, the activation was 29.1% (active).
`O=C1NC(=O)C(=Cc2ccc(N3CCOCC3)o2)C(=O)N1`: the activation is 2.33% (inactive).
Under `Cc1ccc(-n2c(O)c(C=NCC3CCCO3)c(=O)[nH]c2=O)c(C)c1` (centres undefined) stands 7.57% (inactive); under `C=CCN1C(=O)/C(=C\c2ccc(N3CCOCC3)o2)C(=O)NC1=S`, 4% (inactive).
The value for `C/C(=N\N1CCCCC1c1cccnc1)c1c(O)n(C2CCCCC2)c(=S)[nH]c1=O` (centres undefined) was 68.2% (active); that for `CCN1C(=O)C(=Cc2ccc(N3CCOCC3)o2)C(=O)N(CC)C1=S` was 7.34% (inactive); that for `COc1ccc(N2C(=O)/C(=C/c3ccc(N(C)C)o3)C(=O)NC2=S)cc1` was 338% (active).
Regarding `COc1ccc(OC)c(-n2c(O)c(C=NCCN3CCNCC3)c(=O)[nH]c2=S)c1`, the activation was 27.9% (active).
Under `Cc1ccccc1N1C(=O)NC(=O)/C(=C\c2cc(Br)c(N3CCOCC3)o2)C1=O` stands 11% (inactive).
